Screening results deposited in PubChem BioAssay by several laboratories.
This is a sample that favours compounds with a hit; in the whole collection about 7.1% have one here.
H69AR growth 86K: growth inhibitors of human H69AR lung tumor cells; H69AR lung tumor viability, ATP luminescence, 72 h; hits give low values; viability, % at 10 µM; 85,000 compounds, 6% hits;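 active = viability at or below 40%; inactive = viability above 40%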;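 note: multidrug resistant small cell line overexpressing MRP-1 efflux transporter; 100% = mean luminescence of untreated control wells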
HCT116 PTEN-null: growth suppressors of cells with PTEN tumor suppressor deletion. HCT116 PTEN-null viability, CellTiter-Glo, 60 h; hits give low values. viability, % at 10 µM. 140,000 compounds, 1.2% hits. AID 827;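 active = viability at or below a set limit, 4 SD under the median of all tested compounds, cut at about 3.7% in these data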;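 note: PTEN knockout HCT116 line with beta catenin targeted HCT116 as companion control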
bCat KO growth: beta-catenin-lacking colon tumor cell growth suppression; viability, % at 10 µM; HCT116 beta-catenin knockout viability, CellTiter-Glo, 60 h; hits give low values; AID 818; 140,000 compounds, 1.5% hits;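 active = viability at or under a set limit, the compound median less 4 SD, cut at about 6% in these data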;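 note: 0% = Hyamine 1622 control at 20 µM and 100% = untreated cell control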
Cav3 T inh: inhibitors of human Cav3.2 T-type calcium channel | O95180 | Cav3.2-expressing cells, Fluo-4 calcium fluorescence FDSS; hits give low values | B-score at 10 µM | 100,000 compounds, 4% hits;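 active = single-dose well whose peak fluorescence ratio is a statistical outlier from its plate by either plate-standardised score or position-corrected B-score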
Target sequence (O95180 whole entry, looked up): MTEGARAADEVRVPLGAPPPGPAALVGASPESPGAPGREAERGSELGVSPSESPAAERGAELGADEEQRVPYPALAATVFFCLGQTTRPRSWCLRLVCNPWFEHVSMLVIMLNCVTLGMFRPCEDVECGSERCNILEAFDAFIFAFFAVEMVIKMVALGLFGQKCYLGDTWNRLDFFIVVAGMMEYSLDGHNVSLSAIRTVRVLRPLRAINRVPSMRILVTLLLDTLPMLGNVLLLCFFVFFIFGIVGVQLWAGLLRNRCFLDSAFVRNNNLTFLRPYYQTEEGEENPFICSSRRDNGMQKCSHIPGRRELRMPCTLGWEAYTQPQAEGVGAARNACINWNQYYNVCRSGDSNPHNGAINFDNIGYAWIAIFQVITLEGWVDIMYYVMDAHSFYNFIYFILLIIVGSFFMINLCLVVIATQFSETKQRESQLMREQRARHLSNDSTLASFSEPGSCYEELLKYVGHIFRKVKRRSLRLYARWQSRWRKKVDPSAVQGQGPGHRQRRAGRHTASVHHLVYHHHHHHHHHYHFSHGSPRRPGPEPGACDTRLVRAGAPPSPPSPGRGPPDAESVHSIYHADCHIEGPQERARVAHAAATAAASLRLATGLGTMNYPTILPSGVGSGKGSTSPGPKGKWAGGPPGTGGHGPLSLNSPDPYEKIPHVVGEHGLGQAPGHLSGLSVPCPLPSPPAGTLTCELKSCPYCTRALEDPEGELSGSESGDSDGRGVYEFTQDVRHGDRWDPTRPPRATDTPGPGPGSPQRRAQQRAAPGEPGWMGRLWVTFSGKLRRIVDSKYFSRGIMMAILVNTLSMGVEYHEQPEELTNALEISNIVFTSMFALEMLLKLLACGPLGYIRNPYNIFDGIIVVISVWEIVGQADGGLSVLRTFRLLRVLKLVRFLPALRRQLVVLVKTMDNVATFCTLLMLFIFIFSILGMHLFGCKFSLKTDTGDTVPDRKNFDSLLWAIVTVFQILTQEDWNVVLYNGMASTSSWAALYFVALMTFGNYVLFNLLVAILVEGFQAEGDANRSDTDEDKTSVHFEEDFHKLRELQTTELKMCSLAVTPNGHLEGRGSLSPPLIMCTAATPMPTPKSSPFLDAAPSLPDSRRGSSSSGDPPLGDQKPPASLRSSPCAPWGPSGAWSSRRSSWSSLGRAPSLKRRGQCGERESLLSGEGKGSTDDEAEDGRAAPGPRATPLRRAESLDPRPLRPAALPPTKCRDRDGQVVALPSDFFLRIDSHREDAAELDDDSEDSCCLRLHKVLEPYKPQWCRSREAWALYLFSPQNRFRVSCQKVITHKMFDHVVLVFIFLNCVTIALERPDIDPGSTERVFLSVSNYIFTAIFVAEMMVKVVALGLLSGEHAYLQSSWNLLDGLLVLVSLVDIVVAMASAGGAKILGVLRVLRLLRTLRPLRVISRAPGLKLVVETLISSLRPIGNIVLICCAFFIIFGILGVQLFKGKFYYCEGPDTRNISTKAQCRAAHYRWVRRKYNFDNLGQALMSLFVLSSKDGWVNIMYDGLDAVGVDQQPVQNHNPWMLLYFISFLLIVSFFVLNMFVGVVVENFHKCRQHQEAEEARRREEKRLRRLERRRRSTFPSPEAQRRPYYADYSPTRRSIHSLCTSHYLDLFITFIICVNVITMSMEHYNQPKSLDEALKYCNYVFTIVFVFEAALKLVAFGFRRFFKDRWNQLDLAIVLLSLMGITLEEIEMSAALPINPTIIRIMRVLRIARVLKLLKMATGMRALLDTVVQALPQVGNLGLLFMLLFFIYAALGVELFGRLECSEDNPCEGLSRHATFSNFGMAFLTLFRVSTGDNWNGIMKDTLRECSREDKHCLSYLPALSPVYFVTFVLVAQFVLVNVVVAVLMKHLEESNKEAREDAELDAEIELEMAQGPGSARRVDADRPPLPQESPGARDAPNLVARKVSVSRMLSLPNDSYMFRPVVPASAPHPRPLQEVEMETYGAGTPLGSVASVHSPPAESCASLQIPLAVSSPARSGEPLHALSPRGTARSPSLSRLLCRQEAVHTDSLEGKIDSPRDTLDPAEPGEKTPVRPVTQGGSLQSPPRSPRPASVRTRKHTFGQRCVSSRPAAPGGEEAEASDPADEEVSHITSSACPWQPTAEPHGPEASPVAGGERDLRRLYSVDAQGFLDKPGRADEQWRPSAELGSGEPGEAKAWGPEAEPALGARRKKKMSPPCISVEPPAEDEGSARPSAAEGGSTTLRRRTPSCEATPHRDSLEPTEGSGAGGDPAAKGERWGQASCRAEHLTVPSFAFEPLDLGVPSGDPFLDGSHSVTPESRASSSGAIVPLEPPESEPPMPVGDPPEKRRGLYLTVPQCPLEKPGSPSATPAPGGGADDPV
Fibroblast inh: blocks proliferation of human lung fibroblasts; 85,000 compounds, 1.1% hits; viability, % at 10 µM; AID 719; LL 47 human lung fibroblast viability, ATP luminescence; hits give low values;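 active = viability at or below 50% in the single dose screen; inactive = viability above 50%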;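 note: compound exposure lasted 72 h before the ATP readout; 100% = median luminescence of untreated cell-only wells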
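Signal: luminescent ATP detection, CellTiter-Glo; assay system: LL 47 human lung fibroblasts; input: 1,150 cells/well; incubation: overnight cell rest, 72 h compound treatment at 37 °C; measure: % viability versus median cells-only luminescence; medium: IMEM growth medium with 15% fetal bovine serum; dosing: compound addition at 0.1% DMSO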
HUVEC prolif 384: blocks proliferation of human endothelial cells; viability, % at 10 µM (by protocol); 86,000 compounds, 1.1% hits; HUVEC proliferation, CellTiter-Glo luminescence, 72 h; hits give low values;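 active = viability at or below 30%; inactive = viability above 30%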;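 note: 100% = median luminescence of DMSO-only cell control wells on each plate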
* marks the source's active call; other numbers are inactive results; . = not tested or not shown.

SMILES	H69AR growth 86K	HCT116 PTEN-null	bCat KO growth	Cav3 T inh	Fibroblast inh	HUVEC prolif 384
CC(C)(C)C1CCC2(CC1)CC(=O)c1ccccc1O2 (stereo not drawn)	.	.	.	0.368	.	.
CCOc1ccc(N=CC2=C(O)CC(C)(C)CC2=O)cc1	39.8*	96.5	90.8	-0.129	93.2	75.7
CCOc1cc(CNCCCN2CCOCC2)cc(Br)c1OCC(=O)Nc1cccc(C(F)(F)F)c1	.	1.5*	1.9*	1.53	.	.
CC(C)(C)c1ccc(C(=O)N2CCN(CCNC(=O)C(=O)NCc3ccccc3)CC2)cc1	.	88.9	79.6	.	.	.
COc1cc(C(=O)OCC(=O)NC2CCS(=O)(=O)C2)ccc1OCc1c(C)noc1C (stereo not drawn)	.	113.4	92.9	.	.	.
Cc1ccc(-n2nnnc2Sc2nc([N+](=O)[O-])nn2C)cc1C	.	48.5	33.5	0.327	.	.
C=CCn1c(=N)n(CC(=O)O)c2ccccc21	94.0	106.3	92.5	-1.33	107.9	105.4
CC1CC(C)CN(CCOc2ccc(Br)cc2)C1 (stereo not drawn)	.	90.5	83.2	.	.	.
CCOC(=O)c1[nH]c(Cc2[nH]c(C(=O)OCC)c(C)c2CCC(=O)OC)c(CCC(=O)OC)c1C	80.9	86.0	90.0	-8.41*	98.6	111.9
Cc1ccc(C(=O)Nc2ccccc2-c2ccccc2)cc1S(=O)(=O)Nc1cccc(C)c1C	.	60.6	77.6	-6.3*	.	.
COc1ccccc1NC(=O)c1ccc(NC(=O)CSc2n[nH]c(N)n2)cc1	.	96.5	99.4	.	.	.
OCCCc1nc2n(n1)C(c1cccs1)C=C(c1ccccc1)N2 (stereo not drawn)	71.2	83.9	78.6	-9.93*	104.5	87.3
N#C/C(=C\c1cn(-c2ccccc2)nc1-c1cccnc1)c1nnc2n1CCCCC2	78.4	98.4	93.9	0.996	104.8	96.8
O=C(/C(=C/c1ccccc1)c1ccccc1)N1CCCCC1	.	102.2	88.6	-2.24	.	.
COc1ccccc1N(C(=O)CNS(=O)(=O)c1ccccc1)C(C(=O)NCc1ccco1)C(C)C (stereo not drawn)	89.8	94.5	91.1	-0.023	100.1	108.4
CCn1c(SCc2cccc(C)c2)nnc1-c1ccccc1	91.1	86.1	84.2	-1.53	109.6	116.2
CCOC(=O)c1nnn(CC(=O)N2N=C(c3ccc(Cl)cc3)CC2c2ccccc2)c1C(=O)OCC (stereo not drawn)	19.0*	72.1	67.2	-0.0712	67.8	74.8
CCn1cc(/C=N\NC(=O)Cc2ccc(Cl)cc2)cn1	.	98.7	101.0	.	.	.
COc1ccc(-c2oc3ccc(-c4ccc5c(c4)OCO5)cc3c2-c2ccc(OC)nc2)cc1	.	.	.	-0.0389	.	.
Cc1ccc(C(C)C)c(OCCNC(=S)Nc2cccc3ccccc23)c1	.	52.5	43.1	-2.31	.	.
Cc1ccc(C(C)C)c(Oc2nnnn2-c2ccccc2)c1	30.2*	62.1	55.5	-1.83	87.1	84.4
CCOC(=O)c1[nH]c2cc(OC)c(OC)cc2c1NC(=O)c1ccc2c(c1)OCO2	26.1*	112.2	102.0	0.07	68.1	88.4
Cc1nn(Cc2ccc(Cl)cc2Cl)c(C)c1NC(=O)c1ccc(COc2cc(Cl)ccc2Cl)o1	.	49.5	46.9	-5.17*	.	.
CCOc1cc(CNc2ccccc2)cc(Br)c1OCC(=O)NC(C)(C)C	.	27.6	16.9	-5.08*	.	.
O=C(Cc1cc(=O)[nH]c(=O)[nH]1)NCc1ccccc1	.	104.2	96.1	.	.	.
SMILES	H69AR growth 86K	HCT116 PTEN-null	bCat KO growth	Cav3 T inh	Fibroblast inh	HUVEC prolif 384
Cc1ccsc1C(=O)OCC(=O)Nc1cccc(S(=O)(=O)N2CCOCC2)c1	.	91.6	92.0	.	.	.
O=C(Nc1ccncc1)C1CCCN(S(=O)(=O)c2cccc3cccnc23)C1 (stereo not drawn)	23.9*	22.8	23.4	-0.163	57.5	66.9
CCOC(=O)c1nnn(-c2nonc2N)c1CN(CC)c1ccccc1	87.3	103.3	96.5	-4.78*	99.7	105.2
CCCCc1c(C(=O)O)cc(OC)cc1C(=O)O	89.9	98.5	89.9	-0.236	106.3	89.3
O=C(Cn1cc(C(F)(F)F)cc(Cl)c1=O)Nc1cc(S(=O)(=O)N2CCOCC2)ccc1Cl	.	88.2	89.2	.	.	.
Cc1ccc(/C=N/NC(=O)CC(=O)NCc2cccnc2)cc1	.	97.3	99.1	.	.	.
COc1cccc(Nc2ncnc3ccccc23)c1	86.3	105.2	95.1	-0.00535	95.1	81.0
Cc1c(-c2ccccc2)oc2c(C(=O)OCC(=O)Nc3ccc(C(N)=O)cc3)cccc2c1=O	.	104.8	101.3	.	.	.
CC1CC(C)CN(c2ccc(C(=O)NCc3ccc4c(c3)OCO4)cc2[N+](=O)[O-])C1 (stereo not drawn)	.	69.1	80.6	.	.	.
COc1ccc(-c2cc(C(=O)Nc3c(C)nn(Cc4ccccc4Cl)c3C)no2)cc1	32.8*	65.1	62.2	-3.17	90.0	88.1
CCOc1cc(C2NC(=O)NC(C)=C2C(C)=O)cc(Cl)c1OCC(=O)O (stereo not drawn)	102.4	87.8	83.8	.	103.4	102.5
CCc1ccc(NC(=O)CSc2nc3ccccc3c(=O)n2CCCC(=O)N2CCCC2)cc1	29.6*	54.9	52.1	-0.644	74.5	54.8
Cc1cccc(-n2c(CNC(=O)c3ccc(S(=O)(=O)N(C)C)cc3)nnc2SCC(=O)Nc2ccc(F)cc2)c1	.	88.7	95.5	.	.	.
CCC1Sc2ccccc2N(CC(=O)NCCC2=CCCCC2)C1=O (stereo not drawn)	80.6	90.5	80.8	-5.8*	95.8	100.5
COc1cc2cc(C(c3nnnn3C3CCCC3)N3CCc4ccccc43)c(=O)[nH]c2cc1OC (stereo not drawn)	30.9*	83.5	77.5	.	36.5*	68.0
Cc1cccc(NS(=O)(=O)c2ccc(C3CCCCC3)cc2)c1	.	63.3	52.7	-4.55*	.	.
Cc1nc(SCC(=O)NCc2ccco2)c2c3c(sc2n1)CCCC3	59.0	71.8	66.9	-2.18	93.5	85.0
CCCCOP(=O)(OCCCC)C1(NS(=O)(=O)c2ccccc2)C=CC(=O)c2ccccc21 (stereo not drawn)	12.0*	67.3	87.3	-2.72	86.2	34.2
CCOCCCNC(=S)Nc1cc(C)cc(C)c1	.	85.2	93.8	.	.	.
CCOC(=O)Cc1csc(SCC(=O)Nc2cccc(C#N)c2)n1	91.3	90.3	98.3	0.0245	99.2	100.6
C#CCn1c(=NC(=O)c2sc3ccccc3c2Cl)sc2cc(S(N)(=O)=O)ccc21	.	12.3	13.4	.	.	.
CCC(C)(C)n1nnnc1C(c1cccnc1)N1CCN(c2cccc(C(F)(F)F)c2)CC1 (stereo not drawn)	78.5	69.7	65.3	-5.1*	94.1	88.4
Cc1ccc(-c2noc(CSc3nnc(Cc4cccs4)n3-c3ccccc3)n2)cc1	80.8	80.0	73.8	-7.56*	101.2	95.4
O=C(NCc1cccs1)c1cc(C2CC2)on1	89.8	94.4	86.8	0.691	101.4	107.0
COCCCNC(CC(=O)Nc1ccccc1C(=O)OC)C(=O)O (stereo not drawn)	93.9	.	.	.	98.0	105.3
CCCC1S/C(=N/N=C/c2ccc(OC)cc2)N(Cc2ccc(OC)cc2)C1=O (stereo not drawn)	83.0	66.6	77.9	-3.69*	85.3	100.8
Cn1c(C(=O)N2CCN(Cc3ccc4c(c3)OCO4)CC2)cc2c(=O)n(C)c3ccccc3c21	37.7*	35.5	33.1	-0.488	92.5	82.0
CCN(CC)S(=O)(=O)c1ccc(-c2nnc(SCC(=O)N3CCc4ccccc43)o2)cc1	4.4*	.	.	-0.227	35.4*	64.9
C/C(=N\NC(=O)C1(C)CC1(Br)Br)c1ccc(NC(=O)c2ccc(C)o2)cc1 (stereo not drawn)	.	70.0	74.2	.	.	.
CCOC(=O)C1=C(C)NC(C)=C(C(=O)OCC)C1c1ccccc1/C=C/C(=O)OC(C)(C)C	.	.	.	-4*	.	.
